Test results: ChEMBL document CHEMBL1157729, “Structure-activity relationship and mechanism of action studies of manzamine analogues for the control of neuroinflammation and cerebral infections” (J Med Chem, 2010); call rule not given here
Values after ≈ are worked out from the molar mass of the structure shown.

How the values were obtained:
Plasmodium falciparum [1] = assay: Antiplasmodial activity against chloroquine-sensitive Plasmodium falciparum D6 after 72 hrs by LDH assay; type: functional, organism-based
Plasmodium falciparum [2] = assay: Antiplasmodial activity against chloroquine-resistant Plasmodium falciparum W2 after 72 hrs by LDH assay; type: functional, organism-based
Vero = assay: Cytotoxicity against african green monkey Vero cells up to 4.6 ug/mL after 48 hrs by neutral red assay; type: cell-based; details: chlorocebus sabaeus
Outline: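 Vero cells were seeded at 25,000 cells/well and incubated for 24 h, then exposed to serially diluted samples for 48 h. Viable cells were counted by Neutral Red assay, with doxorubicin as positive control. IC50 was taken from dose-response curves.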

[3] = system: Mycobacterium tuberculosis; assay: Antimycobacterial activity against Mycobacterium tuberculosis H37Rv; type: functional, organism-based
Candida albicans = assay: Antifungal activity against Candida albicans ATCC 90028; type: functional, organism-based
Outline: (§1)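 Broth microdilution per modified CLSI method; samples serially diluted in 20% DMSO/saline, tested in duplicate; inocula set by OD630 of suspensions in incubation broth; growth read at 630 nm before and after incubation; amphotericin B drug control.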

Cryptococcus neoformans = assay: Antifungal activity against Cryptococcus neoformans ATCC 90113; type: functional, organism-based; outline: as §1
[4] = system: Mycobacterium intracellulare; assay: Antimycobacterial activity against Mycobacterium intracellular ATCC 23068; type: functional, organism-based
Outline: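 Modified Franzblau method; samples serially diluted in 20% DMSO/saline, tested in duplicate; inoculum set by OD630; fluorescence read at 544ex/590em before and after incubation; ciprofloxacin drug control.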

[5] = Antineuroinflammatory activity in LPS-stimulated rat neonatal microglia assessed as inhibition of PMA-induced superoxide anion production preincubated 15 mins prior to PMA challenge measured after 70 mins; type: functional, cell-based
[6] = Antineuroinflammatory activity in LPS-stimulated rat neonatal microglia assessed as inhibition of PMA-induced TXB2 production preincubated 15 mins prior to PMA challenge measured after 70 mins; type: functional, cell-based
[7] = Antineuroinflammatory activity in LPS-stimulated rat neonatal microglia assessed as drug level causing 50% PMA-induced LDH release preincubated 15 mins prior to PMA challenge measured after 70 mins; type: functional
Outline: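 Neonatal rat microglia (2 × 10^5/well) primed with E. coli LPS 0.3 ng/mL for 17 h at 35.9 °C, washed with HBSS, given compound (0.01–10 μM) or DMSO 15 min, then PMA 1 μM; LDH read spectrophotometrically after 70 min; LDH50 relative to Triton X-100 (0.1%) release; duplicates.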

[8] = Plasmodium falciparum, W2, 72 h, read-out: IC50
[9] = Plasmodium falciparum, D6, 72 h, read-out: IC50

Row | Compound | IC50 (Plasmodium falciparum [1]) | IC50 (Plasmodium falciparum [2]) | Activity (Vero) | MIC [3] [µg/mL] | IC50 (Candida albicans) [µg/mL] | IC50 (Cryptococcus neoformans) [µg/mL] | IC50 [4] [µg/mL] | IC50 [5] [µM] | IC50 [6] [µM] | Activity [7] [µM] | IC50 (Plasmodium falciparum [2]; [8]) [µg/mL] | IC50 (Plasmodium falciparum [1]; [9]) [µg/mL]
1 | COc1ccc(/C=C2/CCN3[C@@H](CCC2=O)C[C@]24CN5CCCC/C=C\CC[C@](O)(C=C(c6nccc7c6[nH]c6c(O)cccc67)[C@@H]2CC5)[C@H]34)cc1 | Not Active | Not Active | Non-toxic | > 64 | > 20 | > 20 | > 20 |  |  |  |  | 
2 | O=CC1=C[C@@]2(O)CC/C=C\CCCCN3CC[C@@H]1[C@]1(C[C@@H]4/C=C\CCCCN4[C@H]12)C3 [IRCINAL] |  |  |  |  |  |  |  | > 10 | 0.33 | 4.6 |  | 
3 | O[C@]12C=C(c3nccc4c3[nH]c3ccccc34)[C@@H]3CCN(CCCC/C=C\CC1)C[C@@]31C[C@@H]3CCCCCCN3[C@H]12 [32,33-DIHYDROMANZAMINE A] |  |  |  | 66 (≈ 120 µM) | 9.5 (≈ 17.2 µM) | 1.5 (≈ 2.72 µM) | 0.6 (≈ 1.09 µM) |  |  |  | 1.8 (≈ 3.27 µM) | 
4 | CO[C@H]1/C=C/O[C@@]2(C)Oc3c(C)c(O)c4c(O)c(c(/C=N/N5CCN(C)CC5)c(O)c4c3C2=O)NC(=O)/C(C)=C\C=C\[C@H](C)[C@H](O)[C@@H](C)[C@@H](O)[C@@H](C)[C@H](OC(C)=O)[C@@H]1C [RIFAMPIN] |  |  |  | 0.09 (≈ 0.109 µM) |  |  |  |  |  |  |  | 
5 | CCCCCCCCCCCCn1c2ccccc2c2ccnc(C3=C[C@@]4(O)CC/C=C\CCCCN5CC[C@@H]3[C@]3(C[C@@H]6/C=C\CCCCN6[C@H]34)C5)c21 | Not Active | Not Active | Non-toxic |  | > 20 | > 20 | > 20 |  |  |  |  | 
6 | O=[N+]([O-])c1cccc2c1[nH]c1c(C3=C[C@@]4(O)CC/C=C\CCCCN5CC[C@@H]3[C@]3(C[C@@H]6/C=C\CCCCN6[C@H]34)C5)nccc12 [8-NITROMANZAMINE A] |  |  | Non-toxic |  | > 20 | 4 (≈ 6.74 µM) | 0.25 (≈ 0.421 µM) |  |  |  | 0.41 (≈ 0.691 µM) | 0.31 (≈ 0.522 µM)
7 | O=C1CC[C@H]2C[C@]34CN5CCCC/C=C\CC[C@](O)(C=C(c6nccc7c6[nH]c6c(O)cccc67)[C@@H]3CC5)[C@@H]4N2CC/C1=C/c1ccc(F)cc1 | Not Active | Not Active | Non-toxic |  | > 20 | > 20 | > 20 |  |  |  |  | 
8 | O=C1CC[C@H]2C[C@]34CN5CCCC/C=C\CC[C@](O)(C=C(c6nccc7c6[nH]c6c(O)cccc67)[C@@H]3CC5)[C@@H]4N2CC/C1=C/c1ccc(Br)cc1 | Not Active | Not Active | Non-toxic | > 64 | > 20 | > 20 | > 20 |  |  |  |  | 
9 | [O-][N+]12CCCC/C=C\CC[C@]3(O)C=C(c4nccc5c4[nH]c4ccccc45)[C@H](CC1)[C@]1(C[C@@H]4/C=C\CCCC[N@+]4([O-])[C@H]13)C2 |  |  | Non-toxic |  | > 20 | > 20 | 10 (≈ 17.2 µM) |  |  |  |  | 
10 | Oc1cccc2c1[nH]c1c(C3=C[C@@]4(O)CC/C=C\CCCCN5CC[C@@H]3[C@]3(C[C@@H]6CC[C@H](O)CCCN6[C@H]34)C5)nccc12 | Not Active | Not Active | Non-toxic | 1.7 (≈ 2.92 µM) | 15 (≈ 25.7 µM) | 10 (≈ 17.2 µM) | 1.5 (≈ 2.57 µM) |  |  |  |  | 
11 | COc1ccc(/C=C2/CCN3[C@@H](CCC2=O)C[C@]24CN5CCCC/C=C\CC[C@](O)(C=C(c6nccc7c6[nH]c6c(O)cccc67)[C@@H]2CC5)[C@H]34)cc1OC | Not Active | Not Active | Non-toxic | > 64 | > 20 | > 20 | > 20 |  |  |  |  | 
12 | N/N=C1/CCCN2[C@@H](CC1)C[C@]13CN4CCCC/C=C\CC[C@](O)(C=C(c5nccc6c5[nH]c5c(O)cccc56)[C@@H]1CC4)[C@H]23 |  |  | Non-toxic | 1.9 (≈ 3.19 µM) | > 20 | 1 (≈ 1.68 µM) | 0.09 (≈ 0.151 µM) |  |  |  | 0.038 (≈ 0.0639 µM) | 
13 | C[C@@H]1[C@H](O)[C@@H](C)/C=C/C=C/C=C/C=C/C=C/C=C/C=C/[C@H](O[C@@H]2O[C@H](C)[C@@H](O)[C@H](N)[C@@H]2O)C[C@@H]2O[C@](O)(C[C@@H](O)C[C@@H](O)[C@H](O)CC[C@@H](O)C[C@@H](O)CC(=O)O[C@H]1C)C[C@H](O)[C@H]2C(=O)O [AMPHOTERICIN B] |  |  |  |  | 0.2 (≈ 0.216 µM) |  |  |  |  |  |  | 
14 | COc1cccc(/C=C2/CCN3[C@@H](CCC2=O)C[C@]24CN5CCCC/C=C\CC[C@](O)(C=C(c6nccc7c6[nH]c6c(O)cccc67)[C@@H]2CC5)[C@H]34)c1 | Not Active | Not Active | Non-toxic | > 64 | > 20 | > 20 | > 20 |  |  |  |  | 
15 | O=C1CC[C@H]2C[C@]34CN5CCCC/C=C\CC[C@](O)(C=C(c6nccc7c6[nH]c6c(O)cccc67)[C@@H]3CC5)[C@@H]4N2CC/C1=C/c1ccc([N+](=O)[O-])cc1 | Not Active | Not Active | Non-toxic | > 64 | > 20 | > 20 | > 20 |  |  |  |  | 
16 | CC(=O)Oc1cccc2c1[nH]c1c(C3=C/C4=C/C/C=C\CCCCN5CC[C@@H]3[C@]3(C[C@@H]6/C=C\CCCCN6[C@@H]43)C5)nccc12 |  |  |  | > 64 | > 20 | > 20 | 10 (≈ 17 µM) |  |  |  | 3.8 (≈ 6.45 µM) | 2.5 (≈ 4.25 µM)
17 | COC(=O)CCCCn1c2ccccc2c2ccnc(C3=C[C@@]4(O)CC/C=C\CCCCN5CC[C@@H]3[C@]3(C[C@@H]6/C=C\C(=O)CCCN6[C@H]34)C5)c21 |  |  | Non-toxic |  | > 20 | 15 (≈ 22.2 µM) | 20 (≈ 29.5 µM) |  |  |  | 2 (≈ 2.95 µM) | 2 (≈ 2.95 µM)
18 | O=C1CC[C@H]2C[C@]34CN5CCCC/C=C\CC[C@](O)(C=C(c6nccc7c6[nH]c6c(O)cccc67)[C@@H]3CC5)[C@@H]4N2CC/C1=C/c1c(Cl)cccc1Cl | Not Active | Not Active | Non-toxic | > 64 | > 20 | > 20 | > 20 |  |  |  |  | 
19 | CC[C@@]1(O)CCCN2[C@@H](CC1)C[C@]13CN4CCCC/C=C\CC[C@](O)(C=C(c5nccc6c5[nH]c5c(O)cccc56)[C@@H]1CC4)[C@H]23 |  |  | Non-toxic | 1.9 (≈ 3.11 µM) | 2.5 (≈ 4.09 µM) | 6 (≈ 9.82 µM) | 0.25 (≈ 0.409 µM) |  |  |  |  | 0.077 (≈ 0.126 µM)
20 | O=C1CCCN2[C@@H](CC1)C[C@]13CN4CCCC/C=C\CC[C@](O)(C=C(c5nccc6c5[nH]c5c(O)cccc56)C1CC4)[C@H]23 (some centres not stated) [MANZAMINE F] |  |  |  |  | 15 (≈ 25.8 µM) |  |  |  |  |  |  | 
21 | C1=C(c2nccc3c2[nH]c2ccccc23)[C@@H]2CCN3CCCC/C=C\C/C=C/1[C@@H]1N4CCCC/C=C\[C@H]4C[C@@]12C3 [DEHYDROMANZAMINE A] |  |  |  | 46 (≈ 86.7 µM) | 9.5 (≈ 17.9 µM) | 4.5 (≈ 8.48 µM) | 0.4 (≈ 0.754 µM) |  |  |  | 2.2 (≈ 4.14 µM) | 0.12 (≈ 0.226 µM)
